In general, IC50 refers to the point on the concentration scale where inhibition reaches its midpoint. Usually AUC stands for the area under the concentration-time curve, a measure of exposure. Read a low AUC as less exposure. As usually defined, the Tmax is the time at which the peak concentration occurs. A word on the bioavailability: it is dose-corrected exposure relative to a reference, in per cent. A high value points to good availability. Usually Cmax stands for the maximum level reached in the sampled fluid or tissue. Usually half-life stands for how long it takes for the measured level to halve. High values mean slow loss, low ones fast loss. By inhibition in vivo is commonly meant the share of the control response that was lost under treatment.

Data on one molecule can be found in ChEMBL document CHEMBL1949512, “RO4383596, an orally active KDR, FGFR, and PDGFR inhibitor: synthesis and biological evaluation” (Bioorg Med Chem, 2005).

For data set [1], the target named is Epidermal growth factor receptor (Homo sapiens, UniProt P00533). Kind of data set: Inhibition of human recombinant His-tagged intracellular domain of EGFR using biotin-EEEEYFELV as substrate by HTRF assay. (In TR-FRET formats the signal depends on donor and acceptor labels being close together.)
Chain of Epidermal growth factor receptor (P00533 whole entry, the tested form may be a part): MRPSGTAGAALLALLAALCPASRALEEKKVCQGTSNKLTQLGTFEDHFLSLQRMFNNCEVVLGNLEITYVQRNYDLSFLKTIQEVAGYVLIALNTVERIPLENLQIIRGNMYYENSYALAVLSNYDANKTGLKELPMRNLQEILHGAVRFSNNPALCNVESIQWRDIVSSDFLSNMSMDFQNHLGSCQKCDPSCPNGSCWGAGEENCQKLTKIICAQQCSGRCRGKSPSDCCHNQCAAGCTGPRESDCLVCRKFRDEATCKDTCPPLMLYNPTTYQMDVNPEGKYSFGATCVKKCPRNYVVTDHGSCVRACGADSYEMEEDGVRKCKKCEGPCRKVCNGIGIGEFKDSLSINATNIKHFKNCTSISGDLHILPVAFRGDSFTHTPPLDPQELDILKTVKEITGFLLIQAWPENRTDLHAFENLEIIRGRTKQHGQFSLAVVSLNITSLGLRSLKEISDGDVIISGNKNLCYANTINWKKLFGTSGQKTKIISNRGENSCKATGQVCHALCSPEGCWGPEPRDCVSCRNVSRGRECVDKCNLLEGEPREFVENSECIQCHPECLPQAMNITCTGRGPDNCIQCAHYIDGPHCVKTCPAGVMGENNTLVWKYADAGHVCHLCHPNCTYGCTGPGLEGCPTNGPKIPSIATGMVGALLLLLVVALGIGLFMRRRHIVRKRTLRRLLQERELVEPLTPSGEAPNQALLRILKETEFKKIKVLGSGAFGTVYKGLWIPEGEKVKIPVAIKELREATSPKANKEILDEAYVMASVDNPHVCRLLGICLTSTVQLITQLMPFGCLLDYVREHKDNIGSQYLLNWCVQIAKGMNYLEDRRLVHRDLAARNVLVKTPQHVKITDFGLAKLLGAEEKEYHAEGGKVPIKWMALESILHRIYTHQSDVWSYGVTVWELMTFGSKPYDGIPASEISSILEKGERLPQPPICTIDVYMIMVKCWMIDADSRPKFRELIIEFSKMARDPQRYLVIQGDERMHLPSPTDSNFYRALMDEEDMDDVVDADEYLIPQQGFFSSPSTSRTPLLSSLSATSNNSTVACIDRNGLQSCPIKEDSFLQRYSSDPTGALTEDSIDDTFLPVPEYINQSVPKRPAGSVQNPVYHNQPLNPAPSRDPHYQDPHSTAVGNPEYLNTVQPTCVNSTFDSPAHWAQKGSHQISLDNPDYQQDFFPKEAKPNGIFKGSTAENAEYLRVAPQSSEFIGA
For data set [2], the target named is Tyrosine-protein kinase Fyn (Homo sapiens, UniProt P06241). Kind of data set: Inhibition of Fyn by IMAP assay. The procedure, abridged: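 IMAP fluorescence-polarisation assay: kinase activity read as phosphorylated fluorescent peptide substrate binding preferentially to immobilised metal beads. Reactions run with ATP at three times the Km.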
Chain of Tyrosine-protein kinase Fyn (P06241 whole entry): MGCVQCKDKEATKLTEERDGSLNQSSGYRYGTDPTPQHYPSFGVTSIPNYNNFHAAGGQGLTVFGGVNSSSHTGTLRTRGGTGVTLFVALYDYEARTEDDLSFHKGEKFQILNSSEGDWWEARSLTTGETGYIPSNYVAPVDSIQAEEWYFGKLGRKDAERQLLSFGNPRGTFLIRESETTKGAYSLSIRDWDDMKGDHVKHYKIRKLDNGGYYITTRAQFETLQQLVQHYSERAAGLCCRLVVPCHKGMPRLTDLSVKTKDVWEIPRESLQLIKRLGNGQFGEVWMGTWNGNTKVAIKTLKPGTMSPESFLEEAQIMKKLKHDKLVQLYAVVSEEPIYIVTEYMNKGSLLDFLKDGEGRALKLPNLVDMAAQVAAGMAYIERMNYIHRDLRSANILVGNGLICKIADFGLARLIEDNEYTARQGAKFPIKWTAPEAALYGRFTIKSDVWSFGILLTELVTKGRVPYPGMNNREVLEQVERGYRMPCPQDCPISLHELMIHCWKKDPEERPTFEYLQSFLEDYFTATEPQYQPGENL
For another data set, the target named is T1, Ephrin type-B receptor 3 (Homo sapiens, UniProt P54753).
T1 sequence (P54753 whole entry): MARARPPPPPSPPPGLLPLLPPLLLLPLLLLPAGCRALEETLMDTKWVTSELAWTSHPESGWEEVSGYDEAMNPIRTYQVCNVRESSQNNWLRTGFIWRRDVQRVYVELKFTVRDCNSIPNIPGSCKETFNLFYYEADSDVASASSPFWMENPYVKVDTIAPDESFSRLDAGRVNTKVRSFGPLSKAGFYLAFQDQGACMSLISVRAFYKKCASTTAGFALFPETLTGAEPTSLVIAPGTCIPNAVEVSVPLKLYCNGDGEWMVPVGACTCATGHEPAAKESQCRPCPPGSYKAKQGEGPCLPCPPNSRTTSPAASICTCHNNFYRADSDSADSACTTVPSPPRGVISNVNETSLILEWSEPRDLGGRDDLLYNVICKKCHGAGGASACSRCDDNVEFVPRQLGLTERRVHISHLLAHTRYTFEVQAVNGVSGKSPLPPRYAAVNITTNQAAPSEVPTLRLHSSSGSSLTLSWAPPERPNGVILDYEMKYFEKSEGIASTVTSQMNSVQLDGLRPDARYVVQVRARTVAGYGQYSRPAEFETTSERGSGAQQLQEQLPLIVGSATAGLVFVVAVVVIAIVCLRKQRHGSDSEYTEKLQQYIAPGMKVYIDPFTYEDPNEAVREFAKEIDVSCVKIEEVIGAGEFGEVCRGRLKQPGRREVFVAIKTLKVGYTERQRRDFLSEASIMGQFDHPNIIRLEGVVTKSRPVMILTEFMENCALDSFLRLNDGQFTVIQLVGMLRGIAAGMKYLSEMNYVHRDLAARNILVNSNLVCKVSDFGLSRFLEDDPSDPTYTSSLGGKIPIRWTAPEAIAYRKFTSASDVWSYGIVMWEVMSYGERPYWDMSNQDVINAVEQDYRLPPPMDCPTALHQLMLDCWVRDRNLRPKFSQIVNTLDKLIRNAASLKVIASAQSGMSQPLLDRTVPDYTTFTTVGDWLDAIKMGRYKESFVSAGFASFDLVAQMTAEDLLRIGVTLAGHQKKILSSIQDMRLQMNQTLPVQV
Kind of data set: Inhibition of EphB3.

Data set [3] concerns the target Mitogen-activated protein kinase 1 (Homo sapiens, UniProt P28482). Kind of data set: Inhibition of ERK2 by IMAP assay. The procedure, abridged:
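IMAP fluorescence-polarization assay, in which phosphorylated fluorescent peptide substrates bind immobilized metal beads. Reactions ran at ATP three times Km.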

A further data set has as its system HUVEC. Kind of data set: Antiangiogenic activity in HUVEC assessed as inhibition of VEGF-induced cell proliferation. As to conditions: Homo sapiens.
Another data set deals with RKO. Kind of data set: Antiproliferative activity against human RKO cells.
Data set [4] is described as follows: AUC in athymic nude mouse at 10 mg/kg, iv. As to conditions: plasma. Details: dose 10 mg/kg, route intravenous. Type of data set: ADME, organism-based. The procedure, abridged:
(§1)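 Athymic nude mice received one dose, either iv 10 mg/kg in 2% DMA/10% PEG400/88% of 40% HPBCD in water, or po 50 mg/kg in 2% Klucel LF/0.1% Tween 80. Retro-orbital or terminal cardiac blood was drawn from 1 min (iv) or 5 min (po) to 24 h into EDTA. Plasma was analysed by LC-MS/MS. Composite parameters were obtained by non-compartmental analysis, with AUC extrapolated to infinity.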

Data set [5] is described as follows: Tmax in athymic nude mouse at 50 mg/kg, po. Type of data set: ADME, organism-based. Details: dose 50 mg/kg, route oral. Particulars: in vivo. The procedure, abridged: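 Athymic nude mice, single oral dose 50 mg/kg in 2% Klucel LF, 0.1% Tween 80 in water, 0.2 mL. Retro-orbital or terminal cardiac blood at 5, 15, 30 min and 1, 2, 4, 8, 16, 24 h; EDTA plasma by LC-MS/MS. Composite parameters; Tmax read from mean concentration–time profile.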

The nature of data set [6]: Oral bioavailability in athymic nude mouse at 50 mg/kg. Type of data set: ADME, organism-based. As to conditions: in vivo. The procedure, abridged:
as §1

Data set [7] in a line: AUC in athymic nude mouse at 50 mg/kg, po. Type of data set: ADME, organism-based. Details: dose 50 mg/kg, route oral. Particulars: plasma. The method in brief:
as §1

Data set [8] in a line: Cmax in athymic nude mouse at 50 mg/kg, po. It is filed as ADME, organism-based. On the set-up: dose 50 mg/kg, route oral. As to conditions: in vivo. The procedure, abridged:
as §1

Data set [9] in a line: Half life in Wistar rat at 5 mg/kg, iv. It is filed as ADME, organism-based. Details: dose 5 mg/kg, route intravenous. As to conditions: in vivo. The procedure, abridged: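 Wistar rats received one dose, either iv 5 mg/kg via femoral arterial catheter (2% DMA/10% PEG400/88% of 40% HPBCD) or po 50 mg/kg (2% Klucel LF/0.1% Tween 80). Blood came from an implanted jugular catheter, up to 24 h (iv) or 48 h (po), into EDTA. Plasma LC-MS/MS; individual non-compartmental parameters were averaged.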

Data set [10] in a line: Tmax in Wistar rat at 50 mg/kg, po. Details: dose 50 mg/kg, route oral. Particulars: in vivo. It is filed as ADME, organism-based. The method in brief: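 Wistar rats, single oral dose 50 mg/kg as suspension in 2% Klucel LF, 0.1% Tween 80 in water, 5 mL/kg. Jugular catheter blood at 5, 15, 30 min and 1, 3, 6, 12, 24, 48 h; EDTA plasma, LC-MS/MS. Tmax taken from concentration–time profiles; individual-animal parameters averaged.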

Data set [11] has as its system Mus musculus. Kind of data set: Dose normalized AUC in C57/BL6 mouse at 25 mg/kg, po bid for 5 days. It is filed as ADME, organism-based. On the set-up: dose 25 mg/kg, route oral. As to conditions: in vivo, 120 h. The procedure, abridged: (§2)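 Female C57/BL6 mice were dosed orally twice daily for 5 days with a suspension in 2% Klucel LF/0.1% Tween 80 in water. Six mice per dose were split into two subgroups of three, each sampled at alternate time points. Retro-orbital blood was taken at 0, 1, 4 and 8 h post-dose into EDTA, and plasma was analysed by LC-MS/MS. Parameters come from mean concentrations; AUC0–8h by linear trapezoidal rule; Cmax and Tmax as observed.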

Data set [12] in a line: Cmax in C57/BL6 mouse at 25 mg/kg, po bid for 5 days. Type of data set: ADME, organism-based. On the set-up: dose 25 mg/kg, route oral. As to conditions: in vivo. The procedure, abridged:
as §2

Data set [13] is described as follows: AUC in C57/BL6 mouse at 50 mg/kg, po bid for 5 days. Type of data set: ADME, organism-based. On the set-up: dose 50 mg/kg, route oral. Particulars: plasma. The procedure, abridged: as §2
Data set [14] is described as follows: AUC in […] mouse at 100 mg/kg, po. It is filed as ADME, organism-based. Details: dose 100 mg/kg, route oral. As to conditions: plasma. The method in brief:
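A separate group of female mice received one 100 mg/kg oral dose. Median PK parameters were calculated for that cohort.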

The subject of data set [15] is Mus musculus. Kind of data set: Antiangiogenic activity in C57/BL6 mouse cornea assessed as inhibition of VEGF-induced angiogenesis at 100 mg/kg, po bid for 7 days by corneal pocket assay relative to control. Type of data set: functional. As to conditions: 168 h. The procedure, abridged: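 VEGF-impregnated pellets were implanted in corneas of female C57/BL6 mice aged 5–7 weeks. Oral twice-daily dosing started the same day and ran 7 days. The area of vascularization was then quantitated relative to animals given vehicle (2% Klucel LF, 0.1% Tween 80 in water).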

Chain of Mitogen-activated protein kinase 1 (P28482 whole entry): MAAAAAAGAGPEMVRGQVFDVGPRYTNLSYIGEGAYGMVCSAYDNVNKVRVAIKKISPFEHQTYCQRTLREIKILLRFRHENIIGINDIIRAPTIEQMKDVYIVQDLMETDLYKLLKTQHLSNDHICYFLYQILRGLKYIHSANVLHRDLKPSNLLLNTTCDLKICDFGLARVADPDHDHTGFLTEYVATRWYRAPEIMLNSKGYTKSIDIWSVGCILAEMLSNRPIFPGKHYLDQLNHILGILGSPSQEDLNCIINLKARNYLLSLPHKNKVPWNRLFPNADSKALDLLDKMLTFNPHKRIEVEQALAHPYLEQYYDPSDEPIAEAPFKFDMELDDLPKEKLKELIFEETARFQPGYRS

`COc1ccc(N2Cc3cnc(Nc4ccccc4)nc3N([C@@H]3CC[C@@H](O)C3)C2=O)cc1` (racemic): the half-maximal inhibitory concentration (IC50) in data set [1] was 310 nM; in data set [2], 322 nM; at Ephrin type-B receptor 3, 1090 nM; in data set [3] it was 3040 nM; with HUVEC it was 68 nM; in the data set on RKO, 2300 nM. Besides, the AUC in data set [4] amounted to 11100 ng·h/mL; in data set [7], 51300 ng·h/mL; in [14], 146000 ng·h/mL. The values for the time of peak concentration (Tmax) in data set [5] and in [10] were 0.25 h and 5.3 h, respectively. In data set [6], this molecule had a bioavailability of 93%. Also, the Cmax in [8] amounted to 16500 ng/mL; in [12], 12000 ng/mL. In data set [9], this molecule gave a half-life of 6 h. Further, the AUC/dose in the data set on Mus musculus [11] was 1199 ng·h/mL/mg/kg. The AUC at 120 h in [13] amounted to 75500 ng·h/mL. Further, in the data set on Mus musculus [15], the inhibition in vivo at 100 mg/kg amounted to 99%.
